Shown are actives, neighbours in structure and some others; about 2.6% of the full set was active somewhere.
E-sel inducer = E-selectin induction in HUVECs, primary screen, imaging, HUVEC, immunofluorescence imaging, single point; P16581; normalized: neutral wells 0, TNF-alpha wells 100; activation, % at 7.58 µM; 0.37% of 260,000 active;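 active means mean E-selectin-positive cell signal at least 10% of the positive control, reached in at least 60% of replicates, without over 20% cell loss; inconclusive means no rule given, readout overlaps actives, possibly toxicity-flagged; inactive means the rest, including those meeting only one limit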
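Assay system: HUVEC, human umbilical vein endothelial cells / Amount: 3,000 HUVEC/well / Controls: TNF-alpha positive control, DMSO neutral control / Compound dosing: single concentration / Medium: EGM-2 over gelatin coat / Evaluation: percent E-selectin-positive cells / Signal: immunofluorescence imaging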
rRNA inh HTS = reduced GFP signal of wild-type E. coli, primary screen, bacterial rRNA inhibitor project, GFP/RFP fluorescence, OD600, single point | E. coli WT GFP vs humanized-ribosome RFP mutants, 24 h; stronger effect = lower value; DMSO median 0, no signal -100 | GFP signal change (wild-type ribosome), % (no concentration beside the values) | 1.6% of 350,000 active | AID 720706, 2013;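 active means significant combined selectivity score with lowered wild-type GFP, culture density cut under 30%, mutant RFP and density less affected; inactive means any of these conditions unmet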
RAD54 branch = inhibitors of human RAD54 branch migration, primary screen, biochemical, fluorescence, single point; DNA repair and recombination protein RAD54-like (Homo sapiens), Q92698; RAD54 Holliday junction branch migration, FAM/BHQ fluorescence; inhibition, % at 10.4 µM; 0.14% of 360,000 active;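 active means mean normalized replicate activity at least 40 and at least half of replicates scoring 40 or more; inconclusive means only one of the two criteria met; inactive means mean below 40 and under half of replicates reaching 40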;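 further: 0% = median of neutral control wells and 100% = median of positive control wells; inhibitors cause a drop in the FAM fluorescence signal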
Target sequence (Q92698 whole entry, looked up): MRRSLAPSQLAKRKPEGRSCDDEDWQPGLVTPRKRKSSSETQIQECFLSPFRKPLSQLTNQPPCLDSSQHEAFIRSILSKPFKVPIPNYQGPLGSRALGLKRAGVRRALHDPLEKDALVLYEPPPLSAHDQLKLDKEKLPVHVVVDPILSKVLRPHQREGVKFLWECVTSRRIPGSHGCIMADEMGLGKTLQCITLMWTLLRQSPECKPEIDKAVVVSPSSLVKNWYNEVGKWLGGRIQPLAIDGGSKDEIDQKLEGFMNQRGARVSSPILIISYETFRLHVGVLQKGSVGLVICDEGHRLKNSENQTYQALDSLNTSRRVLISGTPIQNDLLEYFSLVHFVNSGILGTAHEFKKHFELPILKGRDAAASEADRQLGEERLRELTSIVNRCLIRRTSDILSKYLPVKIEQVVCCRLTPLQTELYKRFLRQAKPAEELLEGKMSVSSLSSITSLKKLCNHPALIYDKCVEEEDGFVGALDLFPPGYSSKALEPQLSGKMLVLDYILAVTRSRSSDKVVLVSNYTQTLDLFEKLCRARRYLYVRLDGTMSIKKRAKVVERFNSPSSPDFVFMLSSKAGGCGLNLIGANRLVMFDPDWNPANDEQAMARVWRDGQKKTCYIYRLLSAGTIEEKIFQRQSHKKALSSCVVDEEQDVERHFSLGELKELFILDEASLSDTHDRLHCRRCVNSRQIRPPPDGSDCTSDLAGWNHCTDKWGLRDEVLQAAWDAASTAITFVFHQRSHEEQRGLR
RAD52 inh = RAD52 DNA annealing inhibitors, primary screen, biochemical, FRET, single point, set 2. DNA repair protein RAD52 homolog (Homo sapiens), P43351. recombinant RAD52 DNA annealing, FRET fluorescence. inhibition, % at 18.7 µM. 0.46% of 360,000 active. AID 651710, 2012;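 active means every replicate showing at least 50% inhibition; inconclusive means mean inhibition at least 50% but not in every replicate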
MLL AF4-AF9 inh = inhibitors of AF4 peptide binding to AF9, primary screen, biochemical, AlphaScreen, biotin-AF4 peptide, FLAG-AF9, single point | Protein AF-9 (Homo sapiens), P42568 | inhibition, % at 10 µM | 0.47% of 350,000 active | AID 651704, 2012;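 active means every replicate reaching a set inhibition limit, whatever the replicate mean, cut at about 25% in these data; inconclusive means mean inhibition reaches that limit but some replicates miss it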;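 further: 0% = plate neutral control median and 100% = total signal loss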
INS-1E GSIS act = GLuc luminescence reporter in INS-1E cells, primary screen for activators of glucose-dependent secretion of insulin; INS-1E GLuc reporter insulin secretion, 2-3 h; activation, % at 16.6 µM; 0.61% of 370,000 active; AID 743287, 2014;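 active means lowest replicate activation of at least 40%, so every replicate reaches that level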;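 further: 0% = median of neutral control wells and 100% = median of IBMX positive control wells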
DNA binder FP = DNA-binding compounds via dye displacement, dose response, artefact control for RAD52 inhibitor project, biochemical, fluorescence polarization, cherry-pick | shares compounds with RAD52 inh | Salmon sperm DNA/acridine orange FP displacement | AC50, µM | 8% of 1,000 active | AID 652128, 2013;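 active means fitted half-maximal concentration for signal loss at or below twice the highest dose tested, in every separate run, actives reach about 64 µM in these data; inconclusive means runs disagree, or flat partial signal loss, or poor fit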
* hit, by the source's call; i = inactive; ? = inconclusive; . = no result shown.

SMILES | E-sel inducer | rRNA inh HTS | RAD54 branch | RAD52 inh | MLL AF4-AF9 inh | INS-1E GSIS act | DNA binder FP
CCC(=O)N1C[C@@H](C)[C@@H](OC)CN(C)C(=O)c2ccc(NC(=O)c3cc(C)on3)cc2OC[C@@H]1C | 0 | 3 | 7 | . | . | -8 | .
CC(=O)Nc1cccc(N/C(N)=N/c2nc(C)cc(C)n2)c1 | . | 10 | . | 57* | 0 | 8 | i
CO[C@H]1CN(C)C(=O)c2ccc(NC(=O)NC(C)C)cc2OC[C@H](C)N(CC2CC2)C[C@@H]1C | 0 | 2 | 5 | 6 | -12 | 0 | .
COc1ccc(C#Cc2ccc3c(c2)O[C@H](CN(C)C(=O)Nc2cccc(OC)c2)[C@H](C)CN([C@@H](C)CO)S3(=O)=O)cc1 | 8 | 3 | -7 | -40 | -2 | 10 | .
O=C(Nc1cccc(Cl)c1)N1C[C@H]2[C@@H](c3ccccc31)[C@@H](CO)N2C(=O)C1CCCC1 | -1 | -12 | 7 | -11 | 2 | -10 | .
Cn1ccc2c(-c3ccccc3F)cc3c(c21)C1CCC3C1 (stereo unspecified) | 0 | -5 | -3 | -18 | 1 | 4 | .
CCS(=O)(=O)c1ccc(N=Nc2ccc(O)c3ncccc23)c(OC)c1 | 0 | 16 | . | -18 | ? | -2 | .
O=C(NC[C@H]1CC[C@@H]2[C@@H](CN2C(=O)Cc2ccncc2)O1)C1CCOCC1 | . | . | . | -4 | 0 | . | .
COc1cc2cc(CN(CCc3cccc(C)c3)C(=S)NCCCN(C)C)c(=O)[nH]c2cc1OC | -2 | -38* | . | 51* | -34 | 9 | i
COc1ccc(/C=C2\Sc3ccc(C(=O)NCCN4CCCCCC4)cc3N(C)C2=O)cc1 | . | -6 | 6 | 56* | 14 | 15 | i
O=C(C[C@H]1CC[C@H](NC(=O)C2CCOCC2)[C@@H](CO)O1)Nc1nccs1 | 0 | 1 | -10 | 4 | 9 | 11 | .
CCOCCCNC(=O)CN1C(=O)/C(=C/c2ccccc2C)Sc2ccccc21 | 0 | -8 | -2 | -12 | 0 | -7 | .
CCC(C)[C@H](N)c1cn([C@@H](Cc2cc3ccccc3[nH]2)C(=O)N2CCNCC2)nn1 (stereo partly specified) | 0 | 0 | 12 | 96* | 30* | 6 | i
CC(=O)Nc1cc(-c2cccc(C(=O)NCCN(C)C)c2)cn2c(-c3cccc(C(F)(F)F)c3)cnc12 | 1 | -59 | 43 | 86* | 26* | 170* | i
CC1(C(=O)NCC2CCCCC2)CCN1C(=O)Cc1ccc(-c2ccccc2)cc1 (stereo unspecified) | 0 | -42 | -9 | -7 | -4 | -29 | .
CC1=CC(C)(C)N=C(Nc2nc(C)c3cc(C)cc(C)c3n2)N1 | . | -38 | 32 | 79* | 12 | -34 | i
COCCNc1nc(NCc2cccc(OC)c2)c2sc(-c3ccccc3)cc2n1 | 0 | -29 | -5 | 80* | 1 | 4 | i
CN1C(=O)c2cc(NC(=O)C3CCCCC3)ccc2OC[C@@H]2O[C@@H](CC(=O)NCC3CCCCC3)CC[C@H]21 | 0 | -4 | . | 2 | -2 | -15 | .
C(#Cc1ccccc1)C[N+]1(CC#Cc2cccc3ccccc23)CCCC1 | 1 | -59 | . | 66* | 9 | -21 | i
CCN1CCN(c2cc(C)c3cc(NC(=S)NCc4cccs4)ccc3n2)CC1 | . | -7 | 37 | 50* | 30* | 7 | i
COc1ccc(-c2sc(Nc3ccccc3)n[n+]2-c2ccc(F)cc2)cc1Br | . | -2 | -2 | -53 | 1 | -10 | .
CN(C)CC/C=C1\c2ccccc2Sc2cc(F)c(Cl)cc21 | 0 | -48 | . | 63* | 28* | -2 | i
COCCN(C(=O)COC(=O)/C=C/c1cccs1)c1c(N)n(Cc2ccccc2)c(=O)[nH]c1=O | . | 10 | -8 | -8 | 4 | 25 | .
COc1ccc(-c2cc(C(=O)Nc3ccc(OC)cc3OC)no2)cc1 | 3 | 19 | 3 | -8 | -4 | -17 | .
CCCCCCCOC(=O)C[N+](C)(C)CCOC1CC2CCC1(C)C2(C)C (stereo unspecified) | . | -59 | . | 85* | 13 | 433* | i
SMILES | E-sel inducer | rRNA inh HTS | RAD54 branch | RAD52 inh | MLL AF4-AF9 inh | INS-1E GSIS act | DNA binder FP
CN(C)CC(=O)N[C@H]1CC[C@H](CCn2cc(CN(C)C)nn2)O[C@@H]1CO | -1 | 2 | 2 | 11 | -8 | 7 | .
C#CCOCCOCCOCCNc1nc(N2CCN(C(=O)[C@H]([C@@H](C)CC)n3cc([C@@H](N)CO)nn3)CC2)nc(N2CCN(C(=O)[C@H](CCCCN)n3cc([C@@H](N)CC(C)C)nn3)CC2)n1 | 0 | 3 | . | 52* | 15 | 8 | i
Cc1ccc(NC(=O)c2cc(-c3ccc(C)c(C)c3O)n[nH]2)cc1C | 0 | -3 | 1 | -5 | -34 | 6 | .
CCc1nc2ccc(C(=O)Nc3cc(-c4ccccc4)ccc3OC)cn2c1N(CCN(C)C)CC1CC1 | 0 | -58 | 18 | 63* | 30* | 0 | i
COc1cc2c(oc(=O)c3cc(C)cc(OC)c32)c2c(C3OC(C)C(O)C(C)(O)C3O)ccc(O)c12 (stereo unspecified) | 0 | 8 | . | 73* | -1 | . | i
CO[C@H]1CN(C)C(=O)c2ccc(NC(=O)C3CC3)cc2OC[C@H](C)N(Cc2cc(F)ccc2F)C[C@@H]1C | 0 | -1 | -9 | 8 | -7 | -22 | .
S=C(Nc1ccccc1)Nc1ccc2cn[nH]c2c1 | 3 | -3 | . | -8 | -5 | -21 | .
O=C(C[C@@H]1CC[C@H]2[C@@H](COC[C@@H](O)CN2CC2CCCCC2)O1)NCc1ccc(Cl)cc1 | 0 | -59 | 1 | 5 | 1 | -12 | .
O=C(NCCCCCCCN1CCCCCCC1)C(C1CCCCC1)C1CCCCC1 | 0 | -62 | . | 82* | ? | . | i
CCCNc1nc2ccccc2n2c(C)nnc12 | . | 4 | -1 | 73* | 0 | 10 | i
Cc1nc(N=C(N)N)nc2ccccc12 | 2 | 16 | . | 61* | 4 | 29 | i
CCN(CC)CC(=O)Nc1c(C)cccc1C | 0 | . | -8 | -7 | -8 | 2 | .
Cc1cc(C)c2c(N)c3cccc(C)c3nc2n1 | . | -11 | . | 78* | -9 | . | 32µM*
O=C(Nc1ccn(Cc2c(F)c(F)cc(F)c2F)n1)c1ccc(COc2ccccc2Cl)cc1 | . | -4 | . | -17 | 0 | -4 | .
